Data taken from publication PMC9015489 (Chemmedchem, 2022).

Key:
NRF2‐ARE pathway = experiment: AREc32 luciferase reporter gene assay; type: cell-based; conditions: for ARE specificity ratio, SR: SR = IC10/ECIR1.5, AREc32 cells, 24 h exposure
In short: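 AREc32 cells in DMEM+GlutaMAX with 10% FBS and pen/strep, 2650/well, attached 24 h at 37 °C, 5% CO2. Test compound (1×10−15 to 1×10−2 M) for 24 h; tert‐butylhydroquinone as positive control. Luciferase read after PBS washes and Tris/Triton lysis. IR = signal/mean unexposed; ECIR1.5 by linear fit for IR<4. Imaged confluency versus unexposed cells gave IC10 from the linear range.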

[1] = Experimental distribution coefficient logD7.4; type: physicochemical; conditions: pH 7.4
human serum albumin = human serum albumin (Homo sapiens, UniProt P02768); experiment: Plasma protein binding estimated by an HPLC-based method; type: in vitro ADME
[2] = molecular target: human adenosine A2A receptors (Homo sapiens, UniProt P29274); experiment: Radioligand competition binding assay with [3H]CGS-21680
In short: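 Membranes from CHO-S cells recombinantly expressing the human adenosine A2A receptor. Competition with the A2A-selective agonist radioligand [3H]CGS-21680. Test compound run at concentrations from 10 nM to 100 μM. Read-out is % inhibition of radioligand binding, with Ki estimated; n=3.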

SARS‐CoV‐2 (B.3 strain) = experiment: Vero-E6 SARS-CoV-2 plaque reduction assay; type: cell-based
[3] = read-out: % inhibition of radioligand binding

Sequence of human adenosine A2A receptors (P29274 whole entry): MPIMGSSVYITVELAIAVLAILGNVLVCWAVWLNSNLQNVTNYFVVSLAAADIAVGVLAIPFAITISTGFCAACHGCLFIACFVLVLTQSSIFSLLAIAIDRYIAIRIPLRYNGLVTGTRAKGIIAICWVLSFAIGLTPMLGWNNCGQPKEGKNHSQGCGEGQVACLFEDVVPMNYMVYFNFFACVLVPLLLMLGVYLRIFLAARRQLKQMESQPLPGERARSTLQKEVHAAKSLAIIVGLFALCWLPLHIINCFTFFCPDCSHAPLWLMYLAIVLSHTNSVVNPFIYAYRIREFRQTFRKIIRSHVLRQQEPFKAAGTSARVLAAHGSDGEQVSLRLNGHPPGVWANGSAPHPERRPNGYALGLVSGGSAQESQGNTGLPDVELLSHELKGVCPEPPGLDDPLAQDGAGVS
Sequence of human serum albumin (P02768 25-609): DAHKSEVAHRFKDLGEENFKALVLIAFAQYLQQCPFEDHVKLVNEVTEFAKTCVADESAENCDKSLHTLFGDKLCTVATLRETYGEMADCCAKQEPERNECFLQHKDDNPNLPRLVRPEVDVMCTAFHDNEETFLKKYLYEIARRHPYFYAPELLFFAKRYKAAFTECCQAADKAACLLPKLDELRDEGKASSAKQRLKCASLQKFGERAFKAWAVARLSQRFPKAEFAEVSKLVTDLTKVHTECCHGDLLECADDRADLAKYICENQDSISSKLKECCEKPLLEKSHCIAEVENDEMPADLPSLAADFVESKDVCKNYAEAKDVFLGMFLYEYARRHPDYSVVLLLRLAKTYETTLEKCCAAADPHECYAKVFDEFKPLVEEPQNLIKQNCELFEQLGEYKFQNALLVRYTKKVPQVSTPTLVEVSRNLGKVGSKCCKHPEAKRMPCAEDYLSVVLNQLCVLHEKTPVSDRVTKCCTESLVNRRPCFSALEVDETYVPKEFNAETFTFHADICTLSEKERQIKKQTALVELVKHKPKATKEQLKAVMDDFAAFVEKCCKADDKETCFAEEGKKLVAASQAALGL

Row | SMILES | ARE specificity ratio, SR (NRF2‐ARE pathway) | chromatographic logD [1] | fraction unbound (human serum albumin) | also measured
1 | C=C1CCC2[C@](C)(C(=O)NCCC)[C@H](O)CC[C@@]2(C)[C@@H]1C/C=C1/C(=O)OC[C@H]1O (stereo partly drawn) [16 a, (1S,2R,4aS,5R)‐2‐Hydroxy‐5‐[(2E)‐2‐[(4S)‐4‐hydroxy‐2‐oxo‐tetrahydrofuran‐3‐ylidene]ethyl]‐1,4 a‐dimethyl‐6‐methylene‐N‐propyl‐decalin‐1‐carboxamide] | 35.6 | 1.9 | 0.17 | 
2 | C=C1CCC2[C@](C)(C(=O)NCCc3ccccc3)[C@H](O)CC[C@@]2(C)[C@@H]1C/C=C1/C(=O)OC[C@H]1O (stereo partly drawn) [16 b, (1S,2R,4aS,5R)‐2‐Hydroxy‐5‐[(2E)‐2‐[(4S)‐4‐hydroxy‐2‐oxo‐tetrahydrofuran‐3‐ylidene]ethyl]‐1,4 a‐dimethyl‐6‐methylene‐N‐(2‐phenylethyl)decalin‐1‐carboxamide] | 10.8 | 2.5 | 0.62 | 
3 | C=C1CCC2[C@](C)(C(=O)NCCOCCOCCOCCOC)[C@H](O)CC[C@@]2(C)[C@@H]1C/C=C1/C(=O)OC[C@H]1O (stereo partly drawn) [16 c, (1S,2R,4aS,5R)‐2‐Hydroxy‐5‐[(2E)‐2‐[(4S)‐4‐hydroxy‐2‐oxo‐tetrahydrofuran‐3‐ylidene]ethyl]‐N‐[2‐[2‐[2‐(2‐methoxy‐ethoxy)ethoxy]ethoxy]ethyl]‐1,4 a‐dimethyl‐6‐methylene‐decalin‐1‐carboxamide] | 13.3 | 1.3 | 0.08 | 
4 | C=C1CC[C@@H]2[C@](C)(CO)[C@H](O)CC[C@@]2(C)[C@@H]1C/C=C1/C(=O)OC[C@H]1O [Compound 1, Andrographolide] | 19.4 |  |  | Ki [2]: > 100 µM; inhibition at 10 µM [2, 3]: 7%; inhibition at 100 µM [2, 3]: 33%; Effect on Vero-E6 cell proliferation (crystal violet staining) (Vero‐E6 cells; at 10 μM): inhibited cell proliferation; Toxicity on attached Vero-E6 cells (Vero‐E6 cells; at any concentration (0.5-10 μM)): did not show toxicity
5 | C=C1CCC2[C@](C)(CO)[C@H](O)CC[C@@]2(C)[C@@H]1CCC1C(=O)OC[C@H]1O (stereo partly drawn) [Compound 11, (4S)‐3‐[2‐[(1R,5R,6R,8aS)‐6‐Hydroxy‐5‐(hydroxymethyl)‐5,8 a‐dimethyl‐2‐methylene‐decalin‐1‐yl]ethyl]‐4‐hydroxy‐tetrahydrofuran‐2‐one] |  |  |  | Anti-SARS-CoV-2 activity (in words) (SARS‐CoV‐2 (B.3 strain)): did not possess anti‐SARS‐CoV‐2 activities
6 | CC(C)(C)c1cc(O)ccc1O [Tert‐butylhydroquinone, reference compound] |  |  |  | ECIR1.5 (NRF2‐ARE pathway; effect concentration causing an induction ratio (IR) of 1.5, linear model, 24 h): 3.4 ± 0.2 µM
